According to ChEMBL document CHEMBL5356984 (RSC Med Chem, 2023):
Activity calls are given as the source filed them. The rule behind the calls is not given here.

Tests used:
[1] = test system: SK-BR-3; experiment: Induction of apoptosis in human SK-BR-3 cells assessed as early apoptotic cells at 10 uM incubated for 36 hrs by Annexin V/PI staining based flow cytometry (reference value: 2.73 %); format: functional
[2] = test system: SK-BR-3; experiment: Induction of apoptosis in human SK-BR-3 cells assessed as early apoptotic cells at 5 uM incubated for 36 hrs by Annexin V/PI staining based flow cytometry (reference value: 2.73 %); format: functional
[3] = test system: SK-BR-3; experiment: Induction of apoptosis in human SK-BR-3 cells assessed as late apoptotic cells at 20 uM incubated for 36 hrs by Annexin V/PI staining based flow cytometry (reference value: 4.95 %); format: functional
[4] = test system: MCF7; experiment: Antiproliferative activity against human MCF7 cells assessed as inhibition of cell viability measured after 48 hrs by MTT assay; format: functional, cell-based; conditions: MCF7, 48 h
Outline: (§1)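 MTT cell viability read-out; IC50 obtained by non-linear regression of concentration–response data; values are mean ± SD of three independent experiments.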

[5] = test system: MCF7; experiment: Induction of apoptosis in human MCF7 cells assessed as necrotic cells at 10 uM incubated for 36 hrs by Annexin V/PI staining based flow cytometry (reference value: 2.30 %); format: functional
[6] = target: T1, Heat shock protein HSP90 (Homo sapiens, UniProt P07900+P08238); experiment: Inhibition of HSP90 in human MCF7 cells assessed as decrease in HER2 level at 5 to 20 uM incubated for 48 hrs by Western blot analysis; format: cell-based; conditions: dose 5-20 µM
Outline: (§2)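 MCF-7 or SKBr3 cells were exposed for 48 h, then trypsinised, PBS-washed and lysed in RIPA buffer with phosphatase and protease inhibitors. Cleared lysate (14 000 rpm, 4 °C, 15 min) was BCA-quantified, and 20 µg protein was run on SDS-PAGE and blotted. Blots were blocked in 5% milk, incubated with primary antibodies (1:1000) overnight at 4 °C, then HRP secondary, and developed by ECL. GAPDH (1:10000) was the loading control.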

[7] = test system: MCF7; experiment: Induction of apoptosis in human MCF7 cells assessed as increase in cleaved PARP level at 10 to 20 uM incubated for 48 hrs by Western blot analysis; format: functional, cell-based; conditions: dose 10-20 µM
Outline: (§3)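 Cells exposed 48 h (DMSO vehicle control); trypsinized, lysed in RIPA with phosphatase/protease inhibitors; 20 μg protein on SDS-PAGE, blotted, blocked 5% milk 1 h; primary antibodies 1:1000 overnight at 4 °C, GAPDH 1:10000 as loading control; HRP secondary 1:1000–1:5000; ECL detection.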

[8] = target: T1, Heat shock protein HSP90; experiment: Competitive binding affinity to N-terminal HSP90 (unknown origin) at 0.03 to 16 uM incubated for 3 hrs in presence of FITC-GA by fluorescence polarization assay; format: protein assay; conditions: dose 0.03-16 µM
Outline: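 Competition against FITC-geldanamycin (5 nM) for HSP90α (10 nM) in reaction buffer with 1% BSA, DMSO <1%; compounds at 0.03–16.0 μM final; 3 h at room temperature; fluorescence polarization read at ex 485/em 530 nm; activity% = (FPdrug − FPbackground)/(FPenzyme − FPbackground) × 100, curve-fitted.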

[9] = test system: SK-BR-3; experiment: Effect on HSF-1 level in human SK-BR-3 cells assessed as nuclear accumulation at 10 uM incubated for 36 hrs by DAPI staining based immunofluorescence analysis; format: functional, cell-based
Outline: (§4)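 Cells treated 36 h with DMSO vehicle control, then fixed with 4% paraformaldehyde 15 min, permeabilized with 0.2% Triton X-100 5 min, blocked with 3% BSA 15 min; primary antibody then fluorescent secondary antibody, each 1 h at room temperature; HSP70 green, HSF-1 red, nuclei DAPI; imaged by fluorescence microscopy.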

[10] = test system: MCF7; experiment: Induction of apoptosis in human MCF7 cells assessed as viable cells at 5 uM incubated for 36 hrs by Annexin V/PI staining based flow cytometry (reference value: 90.5 %); format: functional; conditions: read-out: Activity
[11] = test system: HEK-293T; experiment: Cytotoxicity against HEK293T cells assessed as cell growth inhibition measured after 48 hrs by MTT assay; format: functional, cell-based; conditions: Homo sapiens; outline: as §1
[12] = test system: MDA-MB-468; experiment: Antiproliferative activity against human MDA-MB-468 cells assessed as inhibition of cell viability measured after 48 hrs by MTT assay; format: functional, cell-based; conditions: MDA-MB-468, 48 h; outline: as §1
[13] = test system: SK-BR-3; experiment: Induction of cell cycle arrest in human SK-BR-3 cells assessed as accumulation of cells at G1 phase at 5 to 10 uM incubated for 36 hrs by PI staining based flow cytometry; format: functional; conditions: dose 5-10 µM
Outline: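 Following 36 h treatment (0, 5, 10 μM), trypsinized cells fixed overnight in 70% ethanol, treated with RNase (0.2 mg/mL) and PI (0.1 mg/mL) for 20 min, then analysed by flow cytometry for cell-cycle distribution; n = 3 versus control.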

[14] = test system: MCF7; experiment: Effect on HSP70 level in human MCF7 cells at 5 to 20 uM incubated for 48 hrs by Western blot analysis; format: functional, cell-based; conditions: dose 5-20 µM; outline: as §3
[15] = test system: SK-BR-3; experiment: Induction of apoptosis in human SK-BR-3 cells assessed as late apoptotic cells at 5 uM incubated for 36 hrs by Annexin V/PI staining based flow cytometry (reference value: 4.95 %); format: functional
[16] = target: T1, Heat shock protein HSP90; experiment: Inhibition of HSP90 in human SK-BR-3 cells assessed as decrease in CDK4 level at 5 to 20 uM incubated for 48 hrs by Western blot analysis; format: cell-based; conditions: dose 5-20 µM; outline: as §2
[17] = test system: MCF7; experiment: Antiproliferative activity against human MCF7 cells assessed as inhibition of cell viability at 20 uM measured after 48 hrs by MTT assay relative to control; format: functional
[18] = test system: MCF7; experiment: Effect on AKT level in human MCF7 cells at 5 to 20 uM incubated for 48 hrs by Western blot analysis; format: functional, cell-based; conditions: dose 5-20 µM; outline: as §3
[19] = test system: MCF7; experiment: Induction of apoptosis in human MCF7 cells assessed as necrotic cells at 20 uM incubated for 36 hrs by Annexin V/PI staining based flow cytometry (reference value: 2.30 %); format: functional
[20] = target: T1, Heat shock protein HSP90; experiment: Inhibition of HSP90 (unknown origin) at C-terminal by AlphaScreen assay; format: protein assay
Outline: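 Modified AlphaScreen system measuring disruption of Cyp40 binding to recombinant HSP90 C-terminal domain; IC50 from two independent experiments.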

[21] = test system: SK-BR-3; experiment: Induction of apoptosis in human SK-BR-3 cells assessed as increase in cleaved PARP level at 10 to 20 uM incubated for 48 hrs by Western blot analysis; format: functional, cell-based; conditions: dose 10-20 µM; outline: as §3
[22] = test system: SK-BR-3; experiment: Induction of apoptosis in human SK-BR-3 cells assessed as increase in cleaved pro-caspase-9 level at 10 to 20 uM incubated for 48 hrs by Western blot analysis; format: functional, cell-based; conditions: dose 10-20 µM; outline: as §3
[23] = test system: SK-BR-3; experiment: Induction of apoptosis in human SK-BR-3 cells assessed as viable cells at 5 uM incubated for 36 hrs by Annexin V/PI staining based flow cytometry (reference value: 90.4 %); format: functional; conditions: read-out: Activity
[24] = target: T1, Heat shock protein HSP90; experiment: Inhibition of HSP90 in human SK-BR-3 cells assessed as decrease in HER2 level at 5 to 20 uM incubated for 48 hrs by Western blot analysis; format: cell-based; conditions: dose 5-20 µM; outline: as §2
[25] = test system: SK-BR-3; experiment: Effect on HSP70 level in human SK-BR-3 cells at 10 uM incubated for 36 hrs by DAPI staining based immunofluorescence analysis; format: functional, cell-based; outline: as §4
[26] = test system: MCF7; experiment: Induction of apoptosis in human MCF7 cells assessed as late apoptotic cells at 20 uM incubated for 36 hrs by Annexin V/PI staining based flow cytometry (reference value: 6.02 %); format: functional
[27] = test system: MCF7; experiment: Induction of apoptosis in human MCF7 cells assessed as early apoptotic cells at 10 uM incubated for 36 hrs by Annexin V/PI staining based flow cytometry (reference value: 1.13 %); format: functional

## CN1CCN(/C=C/C(=O)/C=C/c2cccc(O[Si](C)(C)C(C)(C)C)c2)CC1
[1]
  Activity: 3.01%
[2]
  Activity: 2.76%
[3]
  Activity: 30.7%
[4]
  IC50: 7.85 µM
[5]
  Activity: 10.1%
[6]
  inhibition: Active
[7]
  Activity: Active
[8]
  Activity: inactive
[9]
  Activity: inactive
[10]
  viability at 5 µM: 80%
[11]
  IC50: 32.6 µM
[12]
  IC50: 8.16 µM
[13]
  Activity: Active
[14]
  Activity: inactive
[15]
  Activity: 5.82%
[16]
  inhibition: Active
[17]
  inhibition at 20 µM: > 50%
[18]
  Activity: inactive
[19]
  Activity: 16.2%
[20]
  IC50: 53.94 µM
[21]
  Activity: Active
[22]
  Activity: Active
[23]
  viability at 5 µM: 89.6%
[24]
  inhibition: Active
[25]
  Activity: inactive
[26]
  Activity: 28.4%
[27]
  Activity: 2.6%
